Compound activity from PubChem BioAssay.
This is a sample that favours compounds with a hit; in the whole collection about 2% have one here.
HNF4A DNA FP: change in binding of human HNF4A to DNA, primary screen, biochemical, fluorescence polarization, FITC-DNA; actives 0.3% (n = 360,000); 1 h; Hepatocyte nuclear factor 4-alpha (Homo sapiens), P41235; AID 1224865, 2016; activity change, % at 10 µM; in the data active = activity change above about 30%, passing the limit was not always enough
Target sequence (P41235 whole entry, looked up): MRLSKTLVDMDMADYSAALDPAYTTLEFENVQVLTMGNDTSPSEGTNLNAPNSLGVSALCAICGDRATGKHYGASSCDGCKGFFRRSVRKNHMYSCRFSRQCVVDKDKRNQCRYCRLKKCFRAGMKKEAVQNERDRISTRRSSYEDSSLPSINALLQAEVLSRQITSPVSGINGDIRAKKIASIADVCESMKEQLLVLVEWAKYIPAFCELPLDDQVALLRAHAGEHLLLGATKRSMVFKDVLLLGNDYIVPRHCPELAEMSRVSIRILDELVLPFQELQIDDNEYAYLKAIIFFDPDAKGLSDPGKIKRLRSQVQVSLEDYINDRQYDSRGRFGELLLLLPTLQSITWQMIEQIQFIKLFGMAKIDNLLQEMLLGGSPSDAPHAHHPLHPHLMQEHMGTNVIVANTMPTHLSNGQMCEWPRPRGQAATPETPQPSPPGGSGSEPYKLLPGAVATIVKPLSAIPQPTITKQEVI
CSN deneddyl inh: inhibitors of CSN-mediated cullin deneddylation, primary screen, biochemical, fluorescence polarization, uHTS; Purified CSN, SCF-Nedd8-OG deneddylation; inhibition, % at 12.5 µM; actives 0.38% (n = 360,000);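 active = pattern-corrected inhibition above about 35%, with an unprinted fluorescence ratio check between 0.5 and 1.5, limit read from the data, passing the limit was not always enough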;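 also: 0% = enzyme with substrate and 100% = substrate without enzyme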
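Assay system: HEK293T-derived human Csn5 enzyme; quantity: 0.24 nM enzyme; medium: Tris/NaCl/DTT buffer, pH 7.5; also added: substrate SCFSkp2-Nedd8OG, 10 nM; doses: 12.5 µM compound; schedule: 90 min reaction at room temperature; signal: FP; read-out: % inhibition of substrate cleavage by Csn5; benchmarks: substrate-only high control, full reaction low control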
ATG4B inhibitor: ATG4B protease inhibitors, primary screen, biochemical, fluorescence, uHTS. ATG4B cleavage of LC3-PLA2, NBD-HPC fluorescence, 1 h. inhibition, % at 8.33 µM. Cysteine protease ATG4B (Homo sapiens), Q9Y4P1. actives 0.51% (n = 340,000). AID 504462, 2011
SENP1 FRET inh: human SENP1 catalytic domain inhibitors, primary screen, biochemical, FRET, uHTS; Sentrin-specific protease 1 (Homo sapiens), Q9P0U3; recombinant SENP1 catalytic domain, CyPet-SUMO1-YPet FRET cleavage; inhibition, % at 10 µM; actives 0.21% (n = 360,000); AID 624204, 2012;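 active = inhibition at least 30% at 10 µM, raw YFP signal under a set limit, fluorescence ratio 0.5 to 1.5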;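 also: 0% = enzyme with DMSO and 100% = no enzyme wells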
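system = hSENP1 catalytic domain, recombinant | reagent = SFCypet-SUMO1-SFYpet substrate at 25 nM | doses = one dose per compound, 10 µM, 0.5% DMSO | incubation = enzyme reaction for 50 min at room temperature, dark | measured by = FRET, CFP and YFP emission | controls = no-enzyme low, enzyme-DMSO high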
Rpn11 block: Rpn11 (PSMD14) deubiquitinase inhibitors, primary screen, biochemical, fluorescence polarization, uHTS; human 26S proteasome, Ub4-pepOG fluorescence polarization; 20S core pre-blocked with epoxomicin; inhibition, % at 20 µM; actives 0.59% (n = 360,000); AID 588493, 2011;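 active = inhibition at 20 µM, scaled to each plate's controls, above about 33%, limit read from the data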
Target sequence (O00487 whole entry, looked up): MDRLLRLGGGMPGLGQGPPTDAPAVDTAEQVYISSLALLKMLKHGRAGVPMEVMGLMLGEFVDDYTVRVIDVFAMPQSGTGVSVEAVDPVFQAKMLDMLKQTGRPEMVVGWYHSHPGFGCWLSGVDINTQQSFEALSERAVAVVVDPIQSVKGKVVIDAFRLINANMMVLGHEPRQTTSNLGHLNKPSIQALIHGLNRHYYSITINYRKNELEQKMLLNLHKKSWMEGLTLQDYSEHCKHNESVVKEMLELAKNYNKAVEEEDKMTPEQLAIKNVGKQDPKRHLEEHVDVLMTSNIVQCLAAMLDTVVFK
TPT1 inhibitor: Candida albicans TPT1 enzyme inhibitors, primary screen, biochemical, fluorescence polarization | tRNA 2'-phosphotransferase TPT1 (Candida albicans SC5314) | recombinant caTPT1, FP RNA substrate dephosphorylation | inhibition, % at 5 µM | actives 0.81% (n = 300,000) | AID 1962, 2009;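 active = inhibition above the mean of all tested compounds plus 3 SD, set per screening campaign, cut at about 24% in these data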;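 also: plate controls were DMSO alone for no effect and ferristatin control at 100 nM for full effect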
Rpn11 inh conf: Rpn11 (PSMD14) deubiquitinase inhibitors, confirmation, biochemical, fluorescence polarization, single concentration; shares compounds with Rpn11 block; purified human 26S proteasome, Ub4-pepOG fluorescence polarization; proteasome pretreated with epoxomicin; inhibition, % at 20 µM; AID 602318, 2012; actives 29% (n = 1,900)
MMP-2 counter: MMP-2 enzyme inhibition, confirmation, counter-screen for RPN11 inhibitor project, biochemical, fluorescence, single concentration | shares compounds with Rpn11 block | recombinant MMP-2, FRET peptide cleavage fluorescence | inhibition, % at 20 µM | actives 4% (n = 1,900) | AID 602330, 2012;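 also: human MMP-2 activated beforehand with APMA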
Thrombin FP: bovine thrombin protease inhibition, confirmation, counter-screen for Rpn11 inhibitor project, biochemical, fluorescence polarization, single concentration; shares compounds with Rpn11 block; bovine thrombin cleavage of Ub4-pepOG; inhibition, % at 20 µM; actives 13% (n = 1,900);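 active = mean inhibition at least 40% at 20 µM, or signal 3 deviations below plate average, so some actives read negative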;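 also: plate controls were thrombin with DMSO for no effect and buffer wells lacking thrombin for full effect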
Active calls of the source: *; nt = not tested or not shown. Rule as the data show it, unless noted: active = inhibition above about 40%; inactive = the rest.

SMILES | HNF4A DNA FP | CSN deneddyl inh | ATG4B inhibitor | SENP1 FRET inh | Rpn11 block | TPT1 inhibitor | Rpn11 inh conf | MMP-2 counter | Thrombin FP
Cc1cc(C)cc(NC(=O)C(OC(=O)c2ccc(NC(=O)CC#N)cc2)c2ccccc2)c1 (stereo not given) | 12.0 | 5.8 | 11.7 | -27.1 | 48.5* | 10.6 | 25.2 | -20.0 | 17.0
CSCCC(NC(=O)c1ccco1)C(=O)OC(C)C(=O)NC(=O)NC1CCCCC1 (stereo not given) | -42.4 | -1.6 | -9.8 | 4.9 | 94.8* | 0.2 | -3.4 | 5.6 | -0.2
Cc1ccc(CS(=O)Cc2ccc(C(=O)NCc3cccs3)o2)cc1 (stereo not given) | 3.7 | -1.2 | -5.2 | 0.6 | 64.2* | -2.6 | -10.3 | -1.4 | -17.7
O=C(O)CCN(CC(=O)c1ccc(Cl)cc1)S(=O)(=O)c1ccc([N+](=O)[O-])cc1 | 3.9 | 0.8 | -2.4 | 2.9 | 3.1 | -0.2 | nt | nt | nt
O=C(Nc1ccc(S(=O)(=O)NC2=NCCCCC2)cc1)c1ccc(Cl)c([N+](=O)[O-])c1 | -0.4 | -3.8 | -6.8 | 1.3 | 0.9 | nt | nt | nt | nt
CCN(CC)c1nc(N)c2c(N)nc3c(c2c1C#N)CC(c1ccccc1)O3 (stereo not given) | 1.6 | 4.9 | 12.2 | -19.6 | 15.7 | -0.4 | nt | nt | nt
O=C(NC(Cc1cn(Cc2ccccc2)cn1)C(=O)O)OCC1c2ccccc2-c2ccccc21 (stereo not given) | 2.0 | -7.9 | nt | -6.6 | 9.5 | nt | nt | nt | nt
O=[N+]([O-])c1ccc(/C=N/Nc2ccccn2)cc1 | 15.6 | 10.9 | -2.0 | 22.4 | 41.8* | 14.5 | 18.9 | -34.6 | -2.9
O=C(Nc1ccccc1C(=O)Nc1nnc(C(F)(F)F)s1)c1ccccc1 | -12.0 | -3.0 | 10.2 | 0.0 | 34.8* | 2.2 | 5.3 | 0.8 | -6.4
CCOc1ccc(OCCCCNC(C)(C)C)cc1 | -1.7 | -5.6 | 1.5 | 2.1 | -1.1 | -4.0 | nt | nt | nt
CCOC(=O)C1=C(C)NC(C)=C(C(=O)OCC)C1C(=O)OCC(=O)NCc1ccco1 | -0.3 | -8.9 | 4.9 | -6.7 | -4.1 | nt | nt | nt | nt
N#C/C(=C\C1=C(N2CCOCC2)C(=C\c2ccc(Cl)cc2)/CC1)C(=O)Nc1ccccc1F | 27.7 | 16.6 | 4.0 | -6.3 | 57.7* | 16.1 | 56.4* | 2.9 | -34.2
CCOc1ccc(/C=c2\sc3nc(-c4ccco4)nn3c2=O)cc1OCC | -14.7 | 23.6 | -6.4 | -5.0 | -25.2 | -7.8 | nt | nt | nt
O=C(Cc1cccc(NC(=O)C2CCN(C(=O)C3CCCC3)CC2)c1)Nc1cccc(C(=O)N2CCOCC2)c1 | -0.8 | -1.9 | 1.0 | 1.7 | 4.3 | nt | nt | nt | nt
COc1ccc(S(=O)(=O)NNS(=O)(=O)c2ccc(OC)c(OC)c2)cc1OC | -0.3 | -5.3 | nt | -0.3 | 1.7 | nt | nt | nt | nt
COC(=O)C1=C(O)/C(=C\c2ccc(O)c(OC)c2)N=C1C | 3.0 | 17.8 | 13.1 | 1.2 | 59.9* | 10.4 | 19.7 | 5.7 | 12.4
CC(C)(CNc1ccc([N+](=O)[O-])cc1Cl)N1CCOCC1 | -1.6 | 0.6 | -6.1 | -1.6 | -0.6 | -2.5 | nt | nt | nt
N#C/C(=C(/O)COC(=O)CSc1ccc2ccccc2c1)c1nc2ccccc2[nH]1 | 14.8 | 12.0 | 11.2 | -60.5 | 43.4* | 15.3 | 30.9 | -48.0 | 24.7
COc1ccc(-c2nn(CCC(=O)O)cc2/C=C2\SC(N)=NC2=O)cc1 | 8.3 | -4.5 | 9.5 | 2.3 | 46.8* | 10.8 | 38.1 | -4.7 | 30.9
COC(=O)C1CCN(CC(=O)Nc2ccc(C(=O)Nc3ccccc3OC)cc2)CC1 | 3.1 | -4.2 | -2.9 | 1.7 | -0.9 | nt | nt | nt | nt
COc1ccc(/C=C2/Sc3ccc(C(=O)NCCN4CCCCCC4)cc3NC2=O)cc1 | 10.3 | 10.4 | 10.6 | -6.5 | 70.0* | -2.3 | 7.6 | -40.3 | -1.8
COc1ccc(-n2c(=O)/c(=C\c3cccs3)s/c2=C(/C#N)C(=O)NCCN2CCOCC2)cc1 | 4.0 | 27.2 | 3.6 | -66.0 | 105.3* | 21.8 | 38.3 | 14.8 | 43.7*
CC(C)(C)n1nnnc1C(c1ccccc1)N1CCN(c2ncc(C(F)(F)F)cc2Cl)CC1 (stereo not given) | 1.2 | -2.8 | nt | 1.3 | nt | nt | nt | nt | nt
N#C/C(=C(/O)COC(=O)COc1cccc(Br)c1)c1nc2ccccc2[nH]1 | 17.8 | 1.6 | -7.5 | -83.9 | 41.7* | 18.4 | 37.0 | -12.4 | 25.3
COc1ccc(-c2cc(C(=O)Nc3cc(Br)ccc3O)no2)cc1 | 24.8 | 6.2 | 4.7 | 2.3 | 55.0* | -4.8 | 17.4 | -19.4 | -1.8
SMILES | HNF4A DNA FP | CSN deneddyl inh | ATG4B inhibitor | SENP1 FRET inh | Rpn11 block | TPT1 inhibitor | Rpn11 inh conf | MMP-2 counter | Thrombin FP
CC1CCCN(c2ccc([N+](=O)[O-])s2)C1 (stereo not given) | 26.0 | 18.7 | 2.2 | 0.7 | 52.6* | nt | 39.4 | -38.1 | 30.1
COc1ccccc1NC(=O)CCC(=O)c1ccc(-c2ccccc2)cc1 | 33.8 | 5.1 | -2.5 | 15.3 | 59.1* | 8.3 | 6.3 | 4.4 | -0.9
COc1ccc(CC(N)c2csc(NC(=O)c3cc(C(C)(C)C)nn3Cc3ccccc3)n2)cc1 (stereo not given) | 14.5 | 6.7 | nt | -32.4 | 26.7 | nt | nt | nt | nt
CN(C)S(=O)(=O)c1ccc(C(=O)NCc2nc3ccccc3s2)cc1 | -29.1 | -5.7 | 9.3 | -5.7 | 34.0* | 1.7 | 4.7 | -13.3 | -12.7
CCc1ccccc1OCC(=O)Nc1ccc(N2CCCC2)cc1C | 51.6* | 20.1 | 11.6 | -20.1 | 87.6* | nt | 43.4* | -0.5 | 29.6
O=C(N/N=C/c1c(O)ccc2ccccc12)Nc1ccccc1 | nt | nt | -10.2 | nt | nt | 2.1 | nt | nt | nt
CCN(CC)C(=O)CSc1nc2c(sc(=S)n2-c2ccccc2OC)c(=O)n1-c1ccccc1 | 0.5 | 4.8 | -13.4 | 1.2 | 40.7* | -6.0 | 1.9 | 10.2 | 17.5
Cc1ccc(S(=O)(=O)N2[C@@H](Cc3ccccc3)CO[C@H]2CC(=O)c2cccs2)cc1 | -3.8 | 1.1 | nt | 0.8 | nt | nt | nt | nt | nt
O=C(CN1CCCC1c1cccs1)Nc1cccc(S(=O)(=O)N2CCCC2)c1 (stereo not given) | 2.7 | -3.5 | 2.8 | -0.8 | 1.0 | nt | nt | nt | nt
